Experimental data from different studies.
Compare with care: the assays were run in different laboratories.
Organism: Escherichia coli
Observed: microbial growth

SMILES | assay | test system | conditions | MIC
CC[C@H]1OC(=O)[C@H](C)[C@@H](O[C@H]2C[C@@](C)(OC)[C@@H](O)[C@H](C)O2)[C@H](C)[C@@H](O[C@@H]2O[C@H](C)C[C@H](N(C)C)[C@H]2O)[C@](C)(O)C[C@@H](C)CN(C)[C@H](C)[C@@H](O)[C@]1(C)O |  | ATCC25922 |  | < 98 µg/mL
CN(C)c1cc(NC(=O)CNC(C)(C)C)c(O)c2c1C[C@H]1C[C@H]3[C@H](N(C)C)C(O)=C(C(N)=O)C(=O)[C@@]3(O)C(O)=C1C2=O |  |  |  | ≤ 0.5 µg/mL
C[C@H]1COc2c(N3CCN(C)CC3)c(F)cc3c(=O)c(C(=O)O)cn1c23 |  | ATCC25922 | drug-resistant strain | ≤ 0.03 µg/mL
CCN(CC)c1ccc(C=NNC(=O)c2ccc(Cl)cc2)c(O)c1 | broth dilution | ATCC25922 |  | > 256 µg/mL
CCN1CCC(CCNCc2cc3cc(-c4ccccc4)ccc3nc2SCc2ccccc2)CC1 | broth dilution |  |  | 8 µg/mL
COc1ccc(N2N=C(C(C)=O)SC2=C(C#N)C(=O)c2ccc(Nc3cnccn3)cc2)cc1 | broth dilution | ATCC10536 |  | 6.25 µg/mL
Cc1cc(O)cc(Nc2nnc(-c3n[nH]c4ccc(C)cc34)s2)c1 |  | ATCC25922 |  | 176 µg/mL
O=C1/C(=C/c2ccc3ccccc3c2O)NC(=S)N1c1ccccc1 | broth dilution | ATCC25 ATCC25922 |  | 16 µg/mL
Brc1ccc2nc(SCc3ccccc3)c(CNCCC3CCN(C4CCCC4)CC3)cc2c1 | broth dilution |  |  | 32 µg/mL
N=c1sc(C(=O)c2ccc(Nc3cnccn3)cc2)nn1-c1ccc([N+](=O)[O-])cc1 | broth dilution | ATCC10536 |  | 6.25 µg/mL
CN(C)[C@@H]1C(O)=C(C(N)=O)C(=O)[C@@]2(O)C(O)=C3C(=O)c4c(O)cccc4[C@@](C)(O)[C@H]3C[C@@H]12 | broth dilution | ATCC25922 | 16 h | 3.1 µM
CCOC(=O)C(C)c1n[nH]c2nc(N)[nH]c(=O)c2c1=O (stereo not drawn) | broth dilution | BW25113 | 18 h | > 100 µg/mL
COc1ccc2ccc(O)c(/C=N/[C@H]3CCCC[C@H]3/N=C/c3ccc(OCCN4CCCCC4)cc3O)c2c1 | broth dilution |  |  | > 40 µM
CC1(C)S[C@@H]2[C@H](NC(=O)[C@H](N)c3ccccc3)C(=O)N2[C@H]1C(=O)O | broth dilution | ATCC25922 |  | 4 µg/mL
COc1ccc2ccc(O)c(/C=N/[C@H]3CCCC[C@H]3/N=C/c3ccc(-c4ccccc4)cc3O)c2c1 | broth dilution |  |  | > 40 µM
Cc1cc(Nc2nnc(-c3n[nH]c4ccc(C)cc34)s2)cc([N+](=O)[O-])c1 |  | ATCC25922 |  | 166 µg/mL
CC(=O)C1=NN(c2ccc([N+](=O)[O-])cc2)C(=C(C#N)C(=O)c2ccc(Nc3cnccn3)cc2)S1 | broth dilution | ATCC10536 |  | 6.25 µg/mL
C[C@@H](O)[C@H]1C(=O)N2C(C(=O)O)=C(S[C@@H]3CN[C@H](C(=O)N(C)C)C3)[C@H](C)[C@H]12 |  |  |  | ≤ 0.25 µg/mL
CCN(CC)c1ccc(C=NC(=O)c2ccc3ccccc3c2)c(O)c1 | broth dilution | ATCC25922 |  | > 256 µg/mL
c1ccc(CSc2nc3ccc(-c4ccccc4)cc3cc2CNCc2ccc(CN3CCCC3)cc2)cc1 | broth dilution |  |  | > 128 µg/mL
Cc1ccc2[nH]nc(-c3nnc(Nc4ccc(O)cc4)s3)c2c1 |  | ATCC25922 |  | 64.7 µg/mL
